The target in data set [1] is Coagulation factor X (Homo sapiens) (UniProt P00742). The note with it: Plasma, at 10 mg/kg.
Data set [2] is described as follows: Inhibitory concentration against coagulation factor X; n=2.
Data set [3] in a line: Inhibitory concentration against thrombin (FIIa); n=2.
Data set [4] can be described thus: Number of mouse death after 10 mg/kg compound intravenous administration; n=3. It counts as ADME, organism-based. Also noted: dose 10 mg/kg, route intravenous. As to conditions: in vivo. The method, boiled down: (§1)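 Result recorded as the number of deaths over the number of animals tested.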
A short description of data set [5]: Number of mouse death after 10 mg/kg compound intravenous administration; NT= not tested. Further details: dose 10 mg/kg, route intravenous. The note with it: in vivo. It counts as ADME, organism-based. A digest of the protocol: as §1
A short description of data set [6]: Number of mouse death after 10 mg/kg compound intra venous administration; n=3. It counts as ADME, organism-based. Further details: dose 10 mg/kg. The note with it: in vivo, iv. The method, boiled down:
as §1

A short description of data set [7]: Maximum concentration in monkey plasma after 10 mg/kg oral administration at 120 min. In kind it is ADME, organism-based. Further details: dose 10 mg/kg, route oral. The note with it: cercopithecidae.
In another data set the target is Plasminogen (Homo sapiens, UniProt P00747). In words: Mean inhibitory concentration against plasmin; n=3. The method, boiled down: (§2)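 Ki against each protease (factor Xa, thrombin, plasmin, trypsin), obtained from Dixon plots built at two substrate concentrations; mean of n = 3.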
A short description of data set [8]: Mean inhibitory concentration against coagulation factor X; n=3. The method, boiled down: as §2
Data set [9] is described as follows: Mean inhibitory concentration against trypsin; n=3. The method, boiled down:
as §2

A short description of data set [10]: Mean inhibitory concentration against thrombin; n=3. The method, boiled down: as §2

SMILES strings stand for the structures. Where only a bound is given, the exact number is not on record here.

Broadly, the inhibition is the change of the read-out against control, counted positive when it falls. By IC50 is commonly meant the concentration that inhibits the measured activity by half. By Cmax is commonly meant the peak of the concentration-time curve. Usually Ki stands for the dissociation constant of the complex between target and ligand, obtained from inhibition or displacement.

Chain of Plasminogen (P00747 97-580 limits assumed): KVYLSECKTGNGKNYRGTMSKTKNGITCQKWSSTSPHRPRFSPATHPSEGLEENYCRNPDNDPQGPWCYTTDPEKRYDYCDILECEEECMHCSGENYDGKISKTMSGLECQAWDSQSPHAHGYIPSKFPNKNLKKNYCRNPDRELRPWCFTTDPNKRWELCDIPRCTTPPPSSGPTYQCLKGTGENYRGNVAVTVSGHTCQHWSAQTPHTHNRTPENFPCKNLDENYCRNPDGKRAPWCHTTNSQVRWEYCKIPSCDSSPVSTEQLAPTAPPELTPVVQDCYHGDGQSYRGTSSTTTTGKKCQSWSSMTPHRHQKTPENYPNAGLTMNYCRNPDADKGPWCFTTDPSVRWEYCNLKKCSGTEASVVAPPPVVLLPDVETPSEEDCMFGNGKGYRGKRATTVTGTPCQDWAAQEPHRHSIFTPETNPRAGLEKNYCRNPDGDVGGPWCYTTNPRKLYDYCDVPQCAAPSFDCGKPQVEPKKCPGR
Chain of Plasminogen (P00747 581-810 limits assumed): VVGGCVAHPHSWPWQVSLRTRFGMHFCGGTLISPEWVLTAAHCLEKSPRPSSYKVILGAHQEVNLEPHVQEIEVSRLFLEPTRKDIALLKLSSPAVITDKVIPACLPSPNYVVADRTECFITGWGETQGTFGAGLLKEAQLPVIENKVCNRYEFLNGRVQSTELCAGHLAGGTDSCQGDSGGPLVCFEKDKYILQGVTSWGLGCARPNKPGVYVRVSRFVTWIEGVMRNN
Chain of Coagulation factor X (Homo sapiens) (P00742 41-179 limits assumed): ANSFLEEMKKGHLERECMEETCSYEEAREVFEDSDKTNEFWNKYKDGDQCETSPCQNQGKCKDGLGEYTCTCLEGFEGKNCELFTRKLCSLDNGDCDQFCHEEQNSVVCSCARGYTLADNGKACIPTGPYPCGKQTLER
Chain of Coagulation factor X (Homo sapiens) (P00742 235-488 limits assumed): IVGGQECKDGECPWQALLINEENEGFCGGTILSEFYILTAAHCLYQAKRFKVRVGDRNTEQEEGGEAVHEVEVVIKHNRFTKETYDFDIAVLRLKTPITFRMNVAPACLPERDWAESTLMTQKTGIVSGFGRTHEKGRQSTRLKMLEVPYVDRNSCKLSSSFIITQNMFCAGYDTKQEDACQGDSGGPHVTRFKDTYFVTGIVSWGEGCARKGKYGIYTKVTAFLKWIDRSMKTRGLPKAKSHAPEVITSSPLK

`N=C(N)N1CCc2ccc(OCC3(C(=O)O)CCN(c4ccncc4)CC3)cc2C1` displayed an inhibition in data set [1] of 41%.

With `Cl.Cl.N=C(N)N1CCc2ccc(OCC3CCN(c4ccncc4)CC3)cc2C1`, the IC50 was 0.06 µM in data set [2] and greater than 10 µM in [3]. The Mortality in data set [4] is 3.

Consider `Cl.Cl.Cl.N=C(N)N1CCc2ccc(OCC3CCN(Cc4ccncc4)CC3)cc2C1`, for which the IC50 in data set [2] was 0.8 µM; in data set [3] it was greater than 10 µM. For the same compound, in data set [5], the Mortality came to 3.

With `N=C(N)N1CCc2ccc(OCC3CCN(Cc4ccccn4)CC3)cc2C1`, the IC50 in data set [2] is 1 µM; in data set [3] it was greater than 10 µM.

For `Cl.Cl.N=C(N)N1CCc2ccc(OCC3(C(=O)O)CCN(c4ccncn4)CC3)cc2C1`, the figures for the IC50 in data set [2] and in [3] were 0.1 µM and greater than 10 µM, respectively. The Mortality in [6] came to 0.

In the case of `Cc1cc(N2CCC(COc3ccc4c(c3)CN(C(=N)N)CC4)(C(=O)O)CC2)ccn1.Cl.Cl`, the values for the IC50 in [2] and in data set [3] were 0.2 µM and greater than 10 µM, respectively. In data set [6], the Mortality came out at 0.

As for `CCOC(=O)C1(COc2ccc3c(c2)CN(C(=N)N)CC3)CCN(c2ccncc2)CC1.Cl.Cl`, the IC50 in data set [2] is 0.08 µM; in [3], greater than 10 µM. The compound also yielded a Mortality in [6] of 3.

On to `Cl.Cl.N=C(N)N1CCc2ccc(OCC3(C(=O)O)CCN(c4ccncc4)CC3)cc2C1`, for which, in data set [3], the IC50 is greater than 10 µM. Also, the Mortality in [6] is given as 0.

With `Cl.Cl.N=C(N)N1CCc2ccc(OCC3CCN(c4ccncc4CCC(=O)O)CC3)cc2C1`, the IC50 in data set [2] was 0.2 µM; in [3] it was greater than 10 µM. Also, the Mortality in [6] is listed as 0.

`N=C(N)N1CCc2ccc(OCC3(C(=O)O)CCN(c4ccncc4)CC3)cc2C1.O=S(O)O`: in data set [7], the highest level (Cmax) was 391 ng/mL. Further, the Ki at Plasminogen was 78.2 µM; in data set [8], 0.019 µM; in data set [9] it was 13.6 µM; in [10] it was greater than 100 µM.

For the compound `Cl.Cl.N=C(N)N1CCc2ccc(OCC3CCN(c4ccnc5ccccc45)CC3)cc2C1`, the IC50 in data set [2] is 0.4 µM; in data set [3] it was greater than 10 µM. In data set [4], the Mortality worked out at 3.

On to `CC(=N)N1CCC(Oc2ccc(C(Cc3ccc4cc[n+](C(=N)N)cc4c3)C(=O)O)cc2)C1` (stereo not drawn), for which the Ki at Plasminogen was 23 µM; in data set [9], 0.62 µM; in data set [10] it was greater than 100 µM.

`N=C(N)N1CCc2ccc(OCC3CCNCC3)cc2C1`: the IC50 in data set [2] was 3 µM; in [3] it was greater than 10 µM.

As to `COC(=O)c1cnccc1N1CCC(COc2ccc3c(c2)CN(C(=N)N)CC3)CC1.Cl.Cl`, the IC50 in data set [2] is 0.2 µM; in [3], greater than 10 µM. The same compound came in with a Mortality in [4] of 3.

For `CCOC(=O)CCc1cnccc1N1CCC(COc2ccc3c(c2)CN(C(=N)N)CC3)CC1.Cl.Cl`, the IC50 in data set [2] was 0.2 µM; in data set [3] it was greater than 10 µM. The compound further came in with a Mortality in [4] of 3.

Take `CC(=N)N1CCC(COc2ccc3c(c2)CN(C(=N)N)CC3)CC1.Cl.Cl`: the IC50 in [2] is 0.5 µM; in [3], greater than 10 µM. In data set [4], this compound returned a Mortality of 3.

Take `Cl.Cl.N=C(N)N1CCc2ccc(OCC3CCN(c4ccncc4C(=O)O)CC3)cc2C1`: the 50% inhibitory concentration (IC50) in [2] is 2 µM; in data set [3], greater than 10 µM. In [4], this compound yielded a Mortality of 0.
